22 molecules from ChEMBL document CHEMBL3856259, “Evaluation of canthinone alkaloids as cerebral protective agents” (Bioorg Med Chem Lett, 2016) can be followed below.

The source made the active and inactive calls. No cut-off for these calls is given here. Bounds are passed on as bounds.

Data set [1] deals with Meriones unguiculatus. Briefly: Cerebral protective activity in cerebral ischemia-induced Mongolian gerbil assessed as passive avoidance test value at 100 mg/kg, po pretreated for 30 mins followed by bilateral ligation-induced ischemia for 5 mins measured on day 1 post 3 days ischemia induction relative to control. The format is functional.
Data set [2] has as its system Meriones unguiculatus. Briefly: Cerebral protective activity in anesthetized cerebral ischemia-induced Mongolian gerbil hippocampus assessed as protective values on density of surviving neurons in CA1 subfields of hippocampus at 100 mg/kg, po pretreated for 30 mins followed by bilateral ligation-induced ischemia for 5 mins measured on day 1 post 3 days ischemia induction by hematoxylin and eosin staining based microscopic analysis relative to control. Format: functional.

Data set [3] relates to Meriones unguiculatus. Briefly: Cerebral protective activity against kainic acid-induced neuronal necrosis in po dosed Mongolian gerbil administered after kainic acid injection. Format: functional, organism-based. The method in brief: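 Male Mongolian gerbils (n = 10), fasted overnight, given atropine (5.0 µg/animal) and pentobarbital anesthesia (40 mg/kg ip). Kainic acid in saline at pH 7.4 (0.2 µL of 1.0 µg/µL) infused stereotaxically into right hippocampal CA3 over 4.0 min. Drug dosed orally after the lesion. Perfusion-fixed 4 days later. Surviving CA1 neuron density (/mm) scored. Mean ± SEM.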

Data set [4] in a line: Toxicity in Mongolian gerbil assessed as locomotion-reducing effect at 30 to 100 mg/kg, po. The format is organism-based, Meriones unguiculatus. The note with it: in vivo.
Data set [5] can be described thus: Toxicity in Mongolian gerbil assessed as effect on body temperature at 30 to 100 mg/kg, po. The format is organism-based, Meriones unguiculatus. Conditions: in vivo.
The subject of data set [6] is Meriones unguiculatus. Briefly: Cerebral protective activity in cerebral ischemia-induced Mongolian gerbil assessed as reduction in neuronal cell death in CA1 subfields of hippocampus at 30 mg/kg, po administered twice at 3 and 6 hrs after cerebral ischemia induction. Format: functional, organism-based. The method in brief: (§1)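 Gerbils (n = 10) subjected to bilateral carotid ligation ischemia, then given 30 mg/kg orally at 3 h or at 3 h and 6 h after ischemia. Brains perfusion-fixed in 10% neutral formalin and paraffin-embedded. 5-µm coronal sections stained with H&E. Surviving CA1 hippocampal neurons counted (/mm). Mean ± SEM, Student's t-test.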

Data set [7] concerns Meriones unguiculatus. Briefly: Cerebral protective activity against ischemia in Mongolian gerbil assessed as reduction in 45Ca2+ accumulation in brain at 30 mg/kg, po administered after cerebral ischemia induction for 15 mins in presence of 45CaCl2 by autoradiographic analysis.
A short description of data set [8]: Toxicity in Mongolian gerbil assessed as reduction in systolic blood pressure at 30 to 100 mg/kg, po. Conditions: in vivo. Format: organism-based, Meriones unguiculatus. The method in brief: (§2)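 Heart rate and mean systolic blood pressure recorded in gerbils after oral doses of 30 and 100 mg/kg.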
Data set [9] has as its system Meriones unguiculatus. Briefly: Cerebral protective activity in cerebral ischemia-induced Mongolian gerbil assessed as reduction in neuronal cell death at 30 mg/kg, po administered at 3hrs after cerebral ischemia induction. The format is functional, organism-based. The method in brief: as §1
The nature of data set [10]: Toxicity in Mongolian gerbil assessed as reduction in heart rate at 30 to 100 mg/kg, po. The format is organism-based, Meriones unguiculatus. The note with it: in vivo. The method in brief:
as §2

Regarding `COC(=O)c1nccc2c1[nH]c1ccccc12`, the Activity result in data set [1] is on record as “<=40%”; in data set [2], 30.1%.
For `CC[C@@H]1N[C@H](C(=O)O)Cc2c1[nH]c1ccccc21` the same measures were “<=40%” and 10.9%.
For `Cn1c(=O)cc2c3ccccc3n3c(=O)ccc1c23` the same measures were “<=40%” and 10.6%.
For `COc1ccc2c3ccn(C)c4cc(=O)c(=O)n(c3-4)c2c1`, the Activity result in [1] is on record as “>=40 - 60%”; in data set [2] it was 53.8%.
For `COc1c(OC)c2nccc3c4ccccc4n(c1=O)c23` [4,5-DIMETHOXYCANTHIN-6-ONE] the same measures were “<=40%” and 20.8%.
For `COc1c2n(C)ccc3c-2n(c(=O)c1=O)c1c(Br)cc(Br)cc31` the same measures were “<=40%” and -8.1%.
Turning to `COc1c(O)c(=O)n2c3ccccc3c3cc(O)nc1c32`, the values for the Activity entry in data set [1] and in data set [2] were “<=40%” and 26.2%, respectively.
Take `C[C@@H]1N[C@H](C(=O)O)Cc2c1[nH]c1ccccc21`: the Activity result in data set [1] is given as “<=40%”; in [2], -13.6%.
For `CCn1ccc2c3n(c(=O)c(=O)cc1-3)c1ccccc21` the same measures were “<=40%” and 92.3%.
Consider `COc1c(OC)c2c3c(cc(=O)n2C)c2ccccc2n3c1=O`, for which the Activity entry was “<=40%” in data set [1] and 24.3% in data set [2].
The matching figures for `CCn1ccc2c3n(c(=O)c(=O)c(OC)c1-3)c1ccccc21`: “<=40%” and 46.2%.
`[O-][n+]1ccc2c(c1)[nH]c1ccccc12`: the Activity entry in data set [1] was “<=40%”; in data set [2], 13.8%.
Consider `COc1c2n(C)ccc3c-2n(c(=O)c1=O)c1ccccc31`, for which the result in [3], in data set [6], in data set [7] and in data set [9] was Active. Also, the Activity result in [4] is listed as “Non-Toxic”; in data set [5], “Non-Toxic”; in [1] it was more than 80%; in data set [2], 73.1%; in data set [8] it was “Non-Toxic”; in data set [10] it was “Non-Toxic”.
For the molecule `COc1c(OC)c2nc(O)cc3c4ccccc4n(c1=O)c23`, the values for the Activity result in data set [1] and in data set [2] were “<=40%” and 2.8%, respectively.
For `Cc1c2[nH]c3ccccc3c2cc[n+]1[O-]` the same measures were “<=40%” and 14.2%.
The matching figures for `Cn1ccc2c3n(c(=O)c(=O)cc1-3)c1ccc(Br)cc21`: “<=40%” and 27.3%.
The matching figures for `Cn1ccc2c3n(c(=O)c(=O)cc1-3)c1c(Br)cc(Br)cc21`: “<=40%” and 3%.
On to `COc1c2n(C)ccc3c-2n(c(=O)c1=O)c1ccc(Br)cc31`, for which the values for the Activity result in [1] and in [2] were “<=40%” and -0.8%, respectively.
In the case of `COC(=O)[C@@H]1Cc2c([nH]c3ccccc23)[C@H](C)N1`, the Activity result in [1] is on record as “<=40%”; in [2], 18.6%.
For `COc1c(O)c(=O)n2c3ccccc3c3ccnc1c32` the same measures were “<=40%” and 13.9%.
For `Cn1ccc2c3n(c(=O)c(=O)cc1-3)c1ccccc21` the same measures were more than 80% and 84.6%.
For `CCc1c2n(C)ccc3c-2n(c(=O)c1=O)c1ccccc31` the same measures were “<=40%” and 26.3%.
